Molecules are shown by their SMILES.

Common to all, as to details: stereoisomer not certain
One test addresses T1, UniProt Q8VGC6.
T1 sequence (whole entry): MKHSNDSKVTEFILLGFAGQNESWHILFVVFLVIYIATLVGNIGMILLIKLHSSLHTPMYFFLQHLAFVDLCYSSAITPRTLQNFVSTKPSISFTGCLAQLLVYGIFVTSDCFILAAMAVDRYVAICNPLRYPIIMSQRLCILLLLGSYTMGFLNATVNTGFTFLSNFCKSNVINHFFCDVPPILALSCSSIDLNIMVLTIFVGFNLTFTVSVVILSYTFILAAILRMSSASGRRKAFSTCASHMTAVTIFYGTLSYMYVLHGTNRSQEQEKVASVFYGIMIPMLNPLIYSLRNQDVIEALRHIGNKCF
The method in brief:
(§1)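 Assay methods differ from source to source, frequently being transient luciferase assays in mammalian cell lines. For each receptor–molecule pair, the label responsive (active) applies when the original authors judged the measured signal statistically different from baseline, and non-responsive (inactive) applies otherwise.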

The target in a further test is T2, UniProt Q8VGD7.
T2 sequence (whole entry): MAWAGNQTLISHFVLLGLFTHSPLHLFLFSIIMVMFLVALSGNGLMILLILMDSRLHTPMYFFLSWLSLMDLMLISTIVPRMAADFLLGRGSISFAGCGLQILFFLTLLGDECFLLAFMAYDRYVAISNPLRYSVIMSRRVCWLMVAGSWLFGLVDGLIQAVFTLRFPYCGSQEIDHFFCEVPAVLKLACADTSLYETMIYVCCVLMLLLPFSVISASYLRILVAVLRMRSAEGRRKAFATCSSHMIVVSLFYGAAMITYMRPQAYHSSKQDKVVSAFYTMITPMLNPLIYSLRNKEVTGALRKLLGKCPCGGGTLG
In outline:
as §1

A further test has as its target T3, UniProt Q8VGH1.
T3 sequence (whole entry): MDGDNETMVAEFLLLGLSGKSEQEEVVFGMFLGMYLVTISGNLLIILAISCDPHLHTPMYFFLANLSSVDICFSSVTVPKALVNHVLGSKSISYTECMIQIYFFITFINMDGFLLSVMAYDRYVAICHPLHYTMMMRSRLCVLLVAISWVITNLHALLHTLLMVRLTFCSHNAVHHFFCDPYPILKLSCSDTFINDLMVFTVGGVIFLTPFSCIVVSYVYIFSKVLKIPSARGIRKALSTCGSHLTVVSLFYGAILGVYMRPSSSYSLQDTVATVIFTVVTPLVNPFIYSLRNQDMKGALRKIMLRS
The method in brief:
as §1

The target in the next test is T4, UniProt Q8VGJ1.
T4 sequence (whole entry): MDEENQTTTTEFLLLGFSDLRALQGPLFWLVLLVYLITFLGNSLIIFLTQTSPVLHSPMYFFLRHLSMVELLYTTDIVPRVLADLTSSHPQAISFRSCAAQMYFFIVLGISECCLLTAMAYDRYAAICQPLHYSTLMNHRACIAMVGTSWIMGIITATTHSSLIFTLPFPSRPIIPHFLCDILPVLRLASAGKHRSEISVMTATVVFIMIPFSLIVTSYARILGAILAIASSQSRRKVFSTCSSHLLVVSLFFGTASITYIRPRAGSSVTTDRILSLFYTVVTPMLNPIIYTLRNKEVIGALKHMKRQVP
In outline: as §1

The target in another test is T5, UniProt Q8VGJ3.
T5 sequence (whole entry): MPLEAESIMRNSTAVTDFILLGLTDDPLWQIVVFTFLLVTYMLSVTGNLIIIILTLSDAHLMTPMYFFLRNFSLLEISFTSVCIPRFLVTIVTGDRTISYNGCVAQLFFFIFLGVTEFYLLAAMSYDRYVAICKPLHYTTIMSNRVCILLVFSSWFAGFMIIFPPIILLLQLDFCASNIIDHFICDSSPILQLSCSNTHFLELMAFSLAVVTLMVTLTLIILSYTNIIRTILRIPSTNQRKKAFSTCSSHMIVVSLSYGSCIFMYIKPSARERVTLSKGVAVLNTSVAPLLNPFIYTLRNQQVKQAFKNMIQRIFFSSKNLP
The method in brief:
as §1

Another test has as its target T6, UniProt Q8VGJ5.
T6 sequence (whole entry): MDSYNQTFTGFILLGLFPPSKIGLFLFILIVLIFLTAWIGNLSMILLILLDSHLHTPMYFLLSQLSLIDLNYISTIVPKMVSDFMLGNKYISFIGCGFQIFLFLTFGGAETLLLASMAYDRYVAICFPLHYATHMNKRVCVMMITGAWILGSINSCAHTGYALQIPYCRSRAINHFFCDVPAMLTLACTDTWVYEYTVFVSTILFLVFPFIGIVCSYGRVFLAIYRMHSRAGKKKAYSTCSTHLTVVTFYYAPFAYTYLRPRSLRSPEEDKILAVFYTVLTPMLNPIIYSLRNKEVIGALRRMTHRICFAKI
In outline: as §1

Another test has as its target T7, UniProt Q8VGL0.
T7 sequence (whole entry): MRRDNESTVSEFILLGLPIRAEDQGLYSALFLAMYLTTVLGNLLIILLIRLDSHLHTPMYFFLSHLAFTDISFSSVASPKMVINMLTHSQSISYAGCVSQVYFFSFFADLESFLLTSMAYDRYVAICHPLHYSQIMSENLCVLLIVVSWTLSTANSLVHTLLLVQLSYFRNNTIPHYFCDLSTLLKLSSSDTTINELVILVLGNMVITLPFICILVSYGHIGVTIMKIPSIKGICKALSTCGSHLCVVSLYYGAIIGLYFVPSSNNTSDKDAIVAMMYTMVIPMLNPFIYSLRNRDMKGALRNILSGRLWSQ
The method in brief:
as §1

The target in the next test is T8, UniProt Q8VGL7.
T8 sequence (whole entry): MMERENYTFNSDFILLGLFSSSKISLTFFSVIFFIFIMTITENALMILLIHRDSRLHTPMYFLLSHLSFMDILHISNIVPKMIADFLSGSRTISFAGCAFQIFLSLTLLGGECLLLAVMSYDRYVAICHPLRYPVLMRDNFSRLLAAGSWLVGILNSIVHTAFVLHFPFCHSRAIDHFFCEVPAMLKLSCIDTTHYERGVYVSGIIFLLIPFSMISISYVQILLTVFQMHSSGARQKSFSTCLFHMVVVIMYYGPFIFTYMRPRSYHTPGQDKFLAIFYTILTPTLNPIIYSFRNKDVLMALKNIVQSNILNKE
The method in brief:
as §1

Turning to `C=CCOC(=O)CCCCCC`, the “odorant receptor agonist call” value with UniProt Q8VGC6, in the test with UniProt Q8VGD7, with UniProt Q8VGH1, in the test with UniProt Q8VGJ1, with UniProt Q8VGJ3 and with UniProt Q8VGJ5 was “inactive” throughout. Further, the “odorant receptor agonist call” value in the test with UniProt Q8VGL0 and with UniProt Q8VGL7 was “inactive” in each case.
In the case of `CC(C)=CCCC(C)CCO` (configuration not stated), the “odorant receptor agonist call” value with UniProt Q8VGC6 and with UniProt Q8VGL0 was “active” in each case. For the same compound, the “odorant receptor agonist call” value with UniProt Q8VGD7, in the test with UniProt Q8VGH1, in the test with UniProt Q8VGJ1, with UniProt Q8VGJ3, in the test with UniProt Q8VGJ5 and with UniProt Q8VGL7 was “inactive” in each case.
`c1ccccc1`: the “odorant receptor agonist call” value with UniProt Q8VGC6, with UniProt Q8VGD7, with UniProt Q8VGH1, with UniProt Q8VGJ1, with UniProt Q8VGJ3 and with UniProt Q8VGJ5 was “inactive” in each case. Further, the “odorant receptor agonist call” value with UniProt Q8VGL0 and in the test with UniProt Q8VGL7 was “inactive” in each case.
With `CCc1nccnc1CC`, the “odorant receptor agonist call” value with UniProt Q8VGC6, with UniProt Q8VGJ3 and in the test with UniProt Q8VGL0 was “inactive” throughout.
For `CCCCCOC(=O)CCCCC`, the “odorant receptor agonist call” value with UniProt Q8VGC6, with UniProt Q8VGD7, in the test with UniProt Q8VGH1, in the test with UniProt Q8VGJ1, with UniProt Q8VGJ3 and with UniProt Q8VGJ5 was “inactive” throughout. The “odorant receptor agonist call” value in the test with UniProt Q8VGL0 and with UniProt Q8VGL7 was “inactive” each time.
Turning to `CCCCCCCC(=O)[O-].[H+]`, the “odorant receptor agonist call” value with UniProt Q8VGC6, with UniProt Q8VGD7, in the test with UniProt Q8VGH1, with UniProt Q8VGJ1, with UniProt Q8VGJ5 and in the test with UniProt Q8VGL0 was “inactive” each time. Further, in the test with UniProt Q8VGL7, the “odorant receptor agonist call” value is “inactive”.
Take `CCCCCCCCCO`: the “odorant receptor agonist call” value with UniProt Q8VGC6 is “active”. Further, the “odorant receptor agonist call” value with UniProt Q8VGD7, in the test with UniProt Q8VGH1, with UniProt Q8VGJ1, with UniProt Q8VGJ3, with UniProt Q8VGJ5 and with UniProt Q8VGL0 was “inactive” each time. In addition, the “odorant receptor agonist call” value in the test with UniProt Q8VGL7 is “inactive”.
With `CC(=O)OCC=C(C)C`, the “odorant receptor agonist call” value with UniProt Q8VGC6 and with UniProt Q8VGJ5 was “active” each time. In addition, the “odorant receptor agonist call” value with UniProt Q8VGD7, in the test with UniProt Q8VGH1, with UniProt Q8VGJ1, with UniProt Q8VGJ3, with UniProt Q8VGL0 and with UniProt Q8VGL7 was “inactive” throughout.
Regarding `CCC(=O)C(=O)CC`, the “odorant receptor agonist call” value with UniProt Q8VGC6, with UniProt Q8VGD7, in the test with UniProt Q8VGH1, with UniProt Q8VGJ1, in the test with UniProt Q8VGJ3 and with UniProt Q8VGJ5 was “inactive” in each case. Also, the “odorant receptor agonist call” value with UniProt Q8VGL0 and with UniProt Q8VGL7 was “inactive” in each case.
For `CCCCC(C)=O`, the “odorant receptor agonist call” value with UniProt Q8VGC6, with UniProt Q8VGD7, with UniProt Q8VGH1, with UniProt Q8VGJ1, with UniProt Q8VGJ3 and in the test with UniProt Q8VGL0 was “inactive” each time. For the same compound, in the test with UniProt Q8VGL7, the “odorant receptor agonist call” value was “inactive”. The “odorant receptor agonist call” value in the test with UniProt Q8VGJ5 is “active”.
For the compound `COc1cc(C(=O)O)ccc1O`, the “odorant receptor agonist call” value with UniProt Q8VGC6, with UniProt Q8VGD7, with UniProt Q8VGH1, with UniProt Q8VGJ1, with UniProt Q8VGJ3 and with UniProt Q8VGJ5 was “inactive” in each case. Also, the “odorant receptor agonist call” value in the test with UniProt Q8VGL0 and in the test with UniProt Q8VGL7 was “inactive” in each case.

Values taken from the M2OR odorant receptor database.
